Key:
A-549 = test: Cytotoxicity assay, lung cancer cell line; format: cell-based; conditions: Homo sapiens, A549, read-out: cytotoxic activity IC50 ± SEM, A-549
Outline: (§1)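 Cytotoxicity of test compound was measured by MTT assay in a panel of four human cancer cell lines, with IC50 derived from the viability read-out.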

MCF-7 = test: Cytotoxicity assay, breast cancer cell line; format: cell-based; conditions: Homo sapiens, MCF7, read-out: cytotoxic activity IC50 ± SEM, MCF-7
Outline: as §1

Panc-1 = test: Cytotoxicity assay, pancreatic cancer cell line; format: cell-based; conditions: Homo sapiens, PANC-1, read-out: cytotoxic activity IC50 ± SEM, Panc-1
Outline: as §1

HT-29 = test: Cytotoxicity assay, colon cancer cell line; format: cell-based; conditions: Homo sapiens, HT-29, read-out: cytotoxic activity IC50 ± SEM, HT-29
Outline: as §1

[1] = test system: four human cancer cell lines (A-549, MCF-7, Panc-1, HT-29); test: Cytotoxicity assay, average over the four cancer cell lines; format: cell-based; conditions: read-out: cytotoxic activity average IC50 (GI50)
EGFR = EGFR (Homo sapiens, UniProt P00533); test: EGFR-TK inhibitory assay; format: biochemical
VEGFR-2 = VEGFR-2 (Homo sapiens, UniProt P35968); test: VEGFR-2 inhibitory kinase assay; format: biochemical
MCF-10A cells = test: Cell viability assay; format: cell-based, human; conditions: 50 μM doses
Outline: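 Normal human mammary gland epithelial MCF-10A cells were incubated with test compound for 4 days, and viability was read by MTT assay.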

p53 = test: Apoptosis marker immunoassay in A-549: p53; format: cell-based, human; conditions: A-549 cells
Outline: (§2)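 Sandwich immunoassay quantifying pro-apoptotic (p53, BAX, caspase 3, caspase 6) and antiapoptotic (BCL-2, CK-18) proteins in human lung A-549 cells treated with test compound. Levels are expressed as fold change relative to untreated control cells, as mean ± SD of three independent experiments.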

BAX = test: Apoptosis marker immunoassay in A-549: BAX; format: cell-based, human; conditions: A-549 cells
Outline: as §2

caspase 3 = test: Apoptosis marker immunoassay in A-549: caspase 3; format: cell-based, human; conditions: A-549 cells
Outline: as §2

caspase 6 = test: Apoptosis marker immunoassay in A-549: caspase 6; format: cell-based, human; conditions: A-549 cells
Outline: as §2

CK-18 = test: Apoptosis marker immunoassay in A-549: CK-18; format: cell-based, human; conditions: A-549 cells
Outline: as §2

Chain of EGFR (P00533 669-1210): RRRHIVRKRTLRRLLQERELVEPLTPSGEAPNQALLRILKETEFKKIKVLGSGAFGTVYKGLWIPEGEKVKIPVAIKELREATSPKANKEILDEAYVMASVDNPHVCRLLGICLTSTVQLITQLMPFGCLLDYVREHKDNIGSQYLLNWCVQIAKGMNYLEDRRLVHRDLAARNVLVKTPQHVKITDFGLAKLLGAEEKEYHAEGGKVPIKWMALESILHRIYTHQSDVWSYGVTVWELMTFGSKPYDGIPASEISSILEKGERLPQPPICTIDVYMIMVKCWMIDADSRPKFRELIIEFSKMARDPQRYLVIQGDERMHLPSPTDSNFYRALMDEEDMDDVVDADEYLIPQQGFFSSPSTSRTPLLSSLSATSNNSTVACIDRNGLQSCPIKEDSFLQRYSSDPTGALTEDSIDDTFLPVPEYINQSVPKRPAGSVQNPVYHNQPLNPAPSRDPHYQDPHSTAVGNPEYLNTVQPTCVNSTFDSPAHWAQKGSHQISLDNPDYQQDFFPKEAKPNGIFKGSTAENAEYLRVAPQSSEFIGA
Chain of VEGFR-2 (P35968 20-1356): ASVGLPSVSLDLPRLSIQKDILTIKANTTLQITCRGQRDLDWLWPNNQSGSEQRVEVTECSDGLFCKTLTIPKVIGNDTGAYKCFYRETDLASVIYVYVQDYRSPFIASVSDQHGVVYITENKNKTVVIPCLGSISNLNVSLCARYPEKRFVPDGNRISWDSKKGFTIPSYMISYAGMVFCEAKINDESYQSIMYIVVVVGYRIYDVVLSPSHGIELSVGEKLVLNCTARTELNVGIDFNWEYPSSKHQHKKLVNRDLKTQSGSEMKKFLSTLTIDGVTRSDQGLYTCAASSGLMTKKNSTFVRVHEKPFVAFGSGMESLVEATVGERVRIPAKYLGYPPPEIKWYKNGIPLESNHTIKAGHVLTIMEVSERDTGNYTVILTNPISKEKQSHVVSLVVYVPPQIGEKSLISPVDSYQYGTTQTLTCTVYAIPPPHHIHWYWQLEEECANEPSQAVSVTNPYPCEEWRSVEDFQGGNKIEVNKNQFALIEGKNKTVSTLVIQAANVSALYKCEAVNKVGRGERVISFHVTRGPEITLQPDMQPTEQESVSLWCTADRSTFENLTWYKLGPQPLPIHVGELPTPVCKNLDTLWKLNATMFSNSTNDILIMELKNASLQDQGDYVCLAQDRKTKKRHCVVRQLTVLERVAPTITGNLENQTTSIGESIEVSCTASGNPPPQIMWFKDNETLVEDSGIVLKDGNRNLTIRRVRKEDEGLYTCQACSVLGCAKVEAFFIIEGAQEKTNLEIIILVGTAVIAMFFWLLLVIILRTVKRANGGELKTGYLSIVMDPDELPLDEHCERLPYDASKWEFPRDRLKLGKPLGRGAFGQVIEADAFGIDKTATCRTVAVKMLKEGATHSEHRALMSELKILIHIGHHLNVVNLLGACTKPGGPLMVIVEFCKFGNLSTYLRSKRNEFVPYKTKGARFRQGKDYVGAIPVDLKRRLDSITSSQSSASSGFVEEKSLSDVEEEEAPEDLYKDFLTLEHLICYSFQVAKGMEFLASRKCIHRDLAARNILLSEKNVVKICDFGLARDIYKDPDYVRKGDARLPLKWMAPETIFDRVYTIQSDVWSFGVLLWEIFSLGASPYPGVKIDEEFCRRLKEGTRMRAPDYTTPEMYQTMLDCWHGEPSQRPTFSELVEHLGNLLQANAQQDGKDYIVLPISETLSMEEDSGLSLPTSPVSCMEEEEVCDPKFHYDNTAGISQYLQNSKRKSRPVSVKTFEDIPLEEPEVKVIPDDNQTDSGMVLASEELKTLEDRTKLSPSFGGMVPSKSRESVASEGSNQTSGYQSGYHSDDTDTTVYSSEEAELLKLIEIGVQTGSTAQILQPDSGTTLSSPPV

Row | SMILES | IC50 (A-549) [nM] | IC50 (MCF-7) [nM] | IC50 (Panc-1) [nM] | IC50 (HT-29) [nM] | IC50 [1] [nM] | IC50 (EGFR) [nM] | IC50 (VEGFR-2) [nM] | effect on nontumor cells MCF-10A (MCF-10A cells) | p53 elevation compared to control untreated cells (p53) [fold] | BAX elevation compared to control untreated cells (BAX) [fold] | caspase 3 elevation compared to control untreated cells (caspase 3) [fold] | caspase 6 elevation compared to control untreated cells (caspase 6) [fold] | CK 18 protein expression level compared to control untreated cells (CK-18) [folds]
1 | COc1cc(C2NC(=S)NC(C)=C2C(=O)OC(C)C)ccc1O (stereo not shown) [Compound 4, Isopropyl 4-(4-Hydroxy-3-methoxyphenyl)-6-methyl-2-thioxo-1,2,3,4-tetrahydropyrimidine-5-carboxylate] | 47 ± 4 | 50 ± 5 | 48 ± 4 | 49 ± 4 | 49 | – | – | – | – | – | – | – | –
2 | COc1ccc(C2NC(=S)NC(C)=C2C(=O)OC(C)C)cc1OC (stereo not shown) [Compound 5, Isopropyl 4-(3,4-Dimethoxyphenyl)-6-methyl-2-thioxo-1,2,3,4-tetrahydropyrimidine-5-carboxylate] | 67 ± 6 | 71 ± 6 | 68 ± 6 | 70 ± 6 | 68 | – | – | – | – | – | – | – | –
3 | COc1cc(C2NC(=S)NC(C)=C2C(=O)OC(C)C)cc(OC)c1OC (stereo not shown) [Compound 6, Isopropyl 6-Methyl-2-thioxo-4-(3,4,5-trimethoxyphenyl)-1,2,3,4-tetrahydropyrimidine-5-carboxylate] | 42 ± 4 | 46 ± 4 | 44 ± 4 | 47 ± 4 | 45 | 98 ± 6 | 5.3 ± 0.05 | – | – | – | – | – | –
4 | CC1=C(C(=O)OC(C)C)C(c2cccc(O)c2)NC(=S)N1 (stereo not shown) [Compound 7, Isopropyl 4-(3-Hydroxyphenyl)-6-methyl-2-thioxo-1,2,3,4-tetrahydropyrimidine-5-carboxylate] | 70 ± 7 | 74 ± 7 | 72 ± 7 | 73 ± 7 | 71 | – | – | – | – | – | – | – | –
5 | CC1=C(C(=O)OC(C)C)C(c2ccc(O)cc2)NC(=S)N1 (stereo not shown) [Compound 8, Isopropyl 4-(4-Hydroxyphenyl)-6-methyl-2-thioxo-1,2,3,4-tetrahydropyrimidine-5-carboxylate] | 64 ± 6 | 68 ± 6 | 67 ± 6 | 68 ± 6 | 67 | – | – | – | – | – | – | – | –
6 | COc1cc(C2NC(=O)NC(C)=C2C(=O)OC(C)C)ccc1O (stereo not shown) [Compound 9, Isopropyl 4-(4-Hydroxy-3-methoxyphenyl)-6-methyl-2-oxo-1,2,3,4-tetrahydropyrimidine-5-carboxylate] | 74 ± 7 | 79 ± 7 | 75 ± 7 | 77 ± 7 | 76 | – | – | – | – | – | – | – | –
7 | COc1ccc(C2NC(=O)NC(C)=C2C(=O)OC(C)C)cc1OC (stereo not shown) [Compound 10, Isopropyl 4-(3,4-Dimethoxyphenyl)-6-methyl-2-oxo-1,2,3,4-tetrahydropyrimidine-5-carboxylate] | 52 ± 5 | 55 ± 5 | 52 ± 5 | 54 ± 5 | 53 | – | – | – | – | – | – | – | –
8 | COc1cc(C2NC(=O)NC(C)=C2C(=O)OC(C)C)cc(OC)c1OC (stereo not shown) [Compound 11, Isopropyl 6-Methyl-2-oxo-4-(3,4,5-trimethoxyphenyl)-1,2,3,4-tetrahydropyrimidine-5-carboxylate] | 56 ± 5 | 58 ± 5 | 56 ± 5 | 59 ± 5 | 57 | – | – | – | – | – | – | – | –
9 | CC1=C(C(=O)OC(C)C)C(c2cccc(O)c2)NC(=O)N1 (stereo not shown) [Compound 12, Isopropyl 4-(3-Hydroxyphenyl)-6-methyl-2-oxo-1,2,3,4-tetrahydropyrimidine-5-carboxylate] | 36 ± 3 | 38 ± 3 | 36 ± 3 | 38 ± 3 | 37 | 87 ± 5 | 4.2 ± 0.04 | no effect | 4.75 | 13.95 | 8.20 | 9.65 | –
10 | CC1=C(C(=O)OC(C)C)C(c2ccc(O)cc2)NC(=O)N1 (stereo not shown) [Compound 13, Isopropyl 4-(4-Hydroxyphenyl)-6-methyl-2-oxo-1,2,3,4-tetrahydropyrimidine-5-carboxylate] | 62 ± 6 | 64 ± 6 | 61 ± 6 | 64 ± 6 | 62 | – | – | – | – | – | – | – | –
11 | COc1ccc(C2NC(=O)NC(C)=C2C(=O)OC(C)C)cc1O (stereo not shown) [Compound 14, Isopropyl 4-(3-Hydroxy-4-methoxyphenyl)-6-methyl-2-oxo-1,2,3,4-tetrahydropyrimidine-5-carboxylate] | 40 ± 4 | 44 ± 4 | 42 ± 4 | 43 ± 4 | 41 | 92 ± 5 | 4.7 ± 0.04 | – | 3.10 | 11.50 | 7.40 | 8.50 | 0.40
12 | COc1cc(C2NC(=O)NC(C)=C2C(=O)OC(C)C)ccc1OCc1ccccc1 (stereo not shown) [Compound 15, Isopropyl 4-[4-(Benzyloxy)-3-methoxyphenyl]-6-methyl-2-oxo-1,2,3,4-tetrahydropyrimidine-5-carboxylate] | 33 ± 3 | 36 ± 3 | 34 ± 3 | 36 ± 3 | 35 | 84 ± 5 | 3.5 ± 0.03 | no effect | 5.90 | 14.50 | 8.70 | 9.80 | 0.60
13 | C#Cc1cccc(Nc2ncnc3cc(OCCOC)c(OCCOC)cc23)c1 [erlotinib, reference compound] | 30 ± 3 | 40 ± 3 | 30 ± 3 | 30 ± 3 | – | – | – | – | – | – | – | – | –
